Blank lines part the entries; values can stand above or below the molecule they belong to. *: point of attachment. FITC = O=C1OC2(c3ccc(O)cc3Oc3cc(O)ccc32)c2ccc(NC(=S)*)cc21; βAla = NCCC(=O)O
Key:
Petit-LUBAC = molecular target: T1, Petit-LUBAC (Homo sapiens, UniProt Q96EP0+Q9BYM8); experiment: Native gel shift assay; type: binding; conditions: 2.5 μM FITC peptide, 50 μg/mL protein, 1 h 37 °C, hrCNE
T1 sequence (Q96EP0 474-1072): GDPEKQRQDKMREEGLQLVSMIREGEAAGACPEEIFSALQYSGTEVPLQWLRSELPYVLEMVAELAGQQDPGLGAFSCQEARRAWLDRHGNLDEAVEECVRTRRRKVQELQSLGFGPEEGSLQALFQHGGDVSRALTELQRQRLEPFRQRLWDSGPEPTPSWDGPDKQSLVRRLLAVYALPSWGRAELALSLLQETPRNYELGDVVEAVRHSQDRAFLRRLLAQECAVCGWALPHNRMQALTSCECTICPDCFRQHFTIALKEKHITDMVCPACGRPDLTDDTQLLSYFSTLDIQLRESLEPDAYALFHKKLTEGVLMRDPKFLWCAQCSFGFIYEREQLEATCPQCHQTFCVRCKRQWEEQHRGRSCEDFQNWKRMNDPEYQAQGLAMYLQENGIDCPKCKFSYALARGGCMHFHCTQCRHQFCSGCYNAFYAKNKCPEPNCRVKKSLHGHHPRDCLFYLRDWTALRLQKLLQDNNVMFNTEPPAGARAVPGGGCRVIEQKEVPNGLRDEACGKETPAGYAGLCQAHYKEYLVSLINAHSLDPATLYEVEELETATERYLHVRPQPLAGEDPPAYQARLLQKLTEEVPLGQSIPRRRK
T1 sequence (Q9BYM8 1-191): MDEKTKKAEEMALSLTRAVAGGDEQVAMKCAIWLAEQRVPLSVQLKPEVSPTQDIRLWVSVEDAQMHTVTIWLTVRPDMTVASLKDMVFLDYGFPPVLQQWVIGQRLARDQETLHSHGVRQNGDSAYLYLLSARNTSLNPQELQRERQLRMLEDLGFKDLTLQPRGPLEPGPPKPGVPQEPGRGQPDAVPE
Method in brief: (§1)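 Recombinant protein, expressed in Rosetta (DE3) E. coli, was mixed at 50 μg/mL with 2.5 μM FITC-peptide in 1X ubiquitylation buffer, with or without 20 μM unlabelled peptide competitor. Mixtures were incubated 1 h at 37 °C and resolved on 5% acrylamide native gels (bis-Tris, pH 7.0; Tricine/imidazole/deoxycholate cathode buffer) at […] for 4–5 h at 4 °C. Fluorescent bands were imaged, with protein-only lanes as controls.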

HOIP-UBA = molecular target: T2, HOIP-UBA (Homo sapiens, UniProt Q96EP0); experiment: Native gel shift assay; type: binding; conditions: 2.5 μM FITC peptide, 50 μg/mL protein, 1 h 37 °C, hrCNE
T2 sequence (Q96EP0 480-636): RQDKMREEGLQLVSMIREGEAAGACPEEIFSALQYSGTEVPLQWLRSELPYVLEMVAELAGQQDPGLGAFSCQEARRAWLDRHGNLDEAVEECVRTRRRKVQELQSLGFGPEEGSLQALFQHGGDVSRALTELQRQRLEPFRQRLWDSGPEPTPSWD

HOIL-UBL = molecular target: T3, HOIL-UBL (Homo sapiens, UniProt Q9BYM8); experiment: Native gel shift assay; type: binding; conditions: 2.5 μM FITC peptide, 50 μg/mL protein, 1 h 37 °C, hrCNE
T3 sequence (Q9BYM8 37-128): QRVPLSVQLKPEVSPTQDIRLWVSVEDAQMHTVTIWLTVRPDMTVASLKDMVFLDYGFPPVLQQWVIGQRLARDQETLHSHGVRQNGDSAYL
Method in brief: as §1

His6-HOIL-UBL = molecular target: T4, His6-HOIL-UBL (human, UniProt Q9BYM8-1 37-137); experiment: SPR
T4 sequence: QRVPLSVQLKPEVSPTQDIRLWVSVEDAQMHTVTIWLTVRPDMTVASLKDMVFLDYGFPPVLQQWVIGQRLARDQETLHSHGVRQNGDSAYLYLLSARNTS

GST-HOIP-UBA = molecular target: T5, GST-HOIP-UBA (human, UniProt Q96EP0 480-636); experiment: SPR
T5 sequence: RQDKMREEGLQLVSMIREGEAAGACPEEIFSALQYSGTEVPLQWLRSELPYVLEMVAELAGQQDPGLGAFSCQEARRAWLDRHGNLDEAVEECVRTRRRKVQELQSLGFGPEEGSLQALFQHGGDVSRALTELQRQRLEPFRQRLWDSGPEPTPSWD

[1] = molecular target: T6, Petit-LUBAC (truncated sub-complex of LUBAC: HOIL-1L 1-191 and HOIP 474-1072) (human, UniProt Q9BYM8-1 1-191; Q96EP0 474-1072); experiment: native gel or EMSA
T6 sequence (looked up) 1: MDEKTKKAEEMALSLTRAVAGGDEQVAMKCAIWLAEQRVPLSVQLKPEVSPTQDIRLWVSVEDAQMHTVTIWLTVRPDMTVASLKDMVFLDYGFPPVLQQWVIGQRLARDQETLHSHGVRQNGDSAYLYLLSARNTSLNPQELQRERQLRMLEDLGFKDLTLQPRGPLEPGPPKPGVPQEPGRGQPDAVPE
T6 sequence (looked up) 2: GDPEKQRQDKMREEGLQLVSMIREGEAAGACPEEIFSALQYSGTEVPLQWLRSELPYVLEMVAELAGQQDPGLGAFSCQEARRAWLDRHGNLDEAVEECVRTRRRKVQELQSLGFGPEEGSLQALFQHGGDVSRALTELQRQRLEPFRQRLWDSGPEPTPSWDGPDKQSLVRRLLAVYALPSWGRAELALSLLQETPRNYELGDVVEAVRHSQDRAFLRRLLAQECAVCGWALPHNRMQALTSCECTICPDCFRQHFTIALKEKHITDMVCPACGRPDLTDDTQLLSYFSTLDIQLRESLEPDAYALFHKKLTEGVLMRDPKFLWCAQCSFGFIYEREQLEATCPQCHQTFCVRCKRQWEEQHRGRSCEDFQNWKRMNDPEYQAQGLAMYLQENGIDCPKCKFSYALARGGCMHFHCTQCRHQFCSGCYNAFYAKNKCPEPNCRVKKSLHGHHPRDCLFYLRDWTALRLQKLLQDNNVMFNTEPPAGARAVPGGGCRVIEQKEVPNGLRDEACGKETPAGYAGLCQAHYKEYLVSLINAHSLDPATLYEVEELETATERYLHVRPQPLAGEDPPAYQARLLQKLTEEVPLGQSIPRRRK

[2] = molecular target: T7, HOIP residues 474-1072 (the HOIP chain of Petit-LUBAC) (human, UniProt Q96EP0 474-1072); experiment: native gel or EMSA
T7 sequence (looked up): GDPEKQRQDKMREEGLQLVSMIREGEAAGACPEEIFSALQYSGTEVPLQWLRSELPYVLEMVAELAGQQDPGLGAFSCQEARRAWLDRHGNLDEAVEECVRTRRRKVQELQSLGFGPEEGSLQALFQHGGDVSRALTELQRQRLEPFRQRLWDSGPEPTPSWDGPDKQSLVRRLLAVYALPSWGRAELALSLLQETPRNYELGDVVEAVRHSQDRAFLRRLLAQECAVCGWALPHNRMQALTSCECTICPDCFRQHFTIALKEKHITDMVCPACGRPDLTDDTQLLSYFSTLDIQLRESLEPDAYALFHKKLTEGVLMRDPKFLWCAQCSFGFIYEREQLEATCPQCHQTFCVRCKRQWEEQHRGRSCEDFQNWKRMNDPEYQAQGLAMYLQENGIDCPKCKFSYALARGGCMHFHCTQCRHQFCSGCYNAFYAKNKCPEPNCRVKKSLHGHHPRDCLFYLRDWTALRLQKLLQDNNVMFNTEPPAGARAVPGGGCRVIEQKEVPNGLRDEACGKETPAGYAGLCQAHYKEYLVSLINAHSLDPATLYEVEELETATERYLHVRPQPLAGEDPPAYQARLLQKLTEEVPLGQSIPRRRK

Kd (His6-HOIL-UBL): 97.3 µM
Kd (GST-HOIP-UBA): 81.4 µM
B1: P2G WT (5), unstapled HOIP peptide with proline-to-glycine substitution (peptide, UniProt Q96EP0 606-627, looked up)
peptide: {Ac-βAla}-SRALTELQRQRLEGFRQRLWDS-NH2

binding result [2]: binds
B3: HOIL-1L residues 1-191 (the HOIL chain of Petit-LUBAC) (domain or fragment, human, UniProt Q9BYM8-1 1-191, looked up)
chain: MDEKTKKAEEMALSLTRAVAGGDEQVAMKCAIWLAEQRVPLSVQLKPEVSPTQDIRLWVSVEDAQMHTVTIWLTVRPDMTVASLKDMVFLDYGFPPVLQQWVIGQRLARDQETLHSHGVRQNGDSAYLYLLSARNTSLNPQELQRERQLRMLEDLGFKDLTLQPRGPLEPGPPKPGVPQEPGRGQPDAVPE

Kd (GST-HOIP-UBA): 4.28 µM
B4: N-P2G (6), N-stapled P2G HOIP peptide (peptide)
chain: SRALTELQRQRLEGFRQRLWDS
modifications: N-terminal β-alanine; N-terminal acetyl; hydrocarbon staple between two cross-linking amino acids in the N-terminal (α8) helix

Further lines, the molecule ahead of its results:

Molecule: 1: unstapled peptide based on 22-amino acid region of HOIP-UBA (residues 606-627) ({Ac-βAla}-SRALTELQRQRLEPFRQRLWDS-NH2) [Compound 1]
Gel shift of FITC-labelled peptide with Petit-LUBAC (Petit-LUBAC): higher shifted molecular weight
Gel shift of FITC-labelled peptide with HOIP-UBA (HOIP-UBA): a shift similar to the one observed with Petit-LUBAC was observed
Gel shift of FITC-labelled peptide with HOIL-UBL (HOIL-UBL): no shift was observed

B2: FITC labeled HOIP WT (1) peptide (peptide, UniProt Q96EP0 606-627, looked up)
peptide: {FITC-βAla}-SRALTELQRQRLEPFRQRLWDS-NH2
binding result [1]: binds

Reference: article PMC5844832 (Bioorganic & medicinal chemistry, 2017)
